Where a name gives a salt, the structure may show the parent alone. Read-outs that look alike come from different tables or passages of the source.

The source of these data is publication PMC11588060 (Proceedings of the National Academy of Sciences of the …, 2024).

In assay [1] the test system is SfnG. As to conditions: cited from earlier work.
The next assay concerns the target SsuD. Particulars: read-out: KD for FMN binding; E. coli SsuD; cited from earlier work.
A further assay concerns the target T1, MsuE (Pseudomonas fluorescens, UniProt Q3K9A2).
T1 sequence (Q3K9A2 1-187): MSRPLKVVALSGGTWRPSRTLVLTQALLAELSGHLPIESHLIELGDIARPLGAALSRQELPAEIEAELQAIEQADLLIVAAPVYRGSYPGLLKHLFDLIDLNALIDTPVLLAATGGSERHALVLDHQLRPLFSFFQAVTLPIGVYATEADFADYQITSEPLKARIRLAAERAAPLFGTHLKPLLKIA
Nature of the assay: Fluorometric equilibrium titration of MsuE with oxidized FMN. Format: binding. The method in brief:
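Recombinant P. fluorescens enzyme titrated at equilibrium with oxidized FMN, binding followed by intrinsic protein fluorescence on a spectrofluorometer. FMN range: 0.2 µM to 400 µM for MsuC and MsuD, 0.033 µM to 260 µM for MsuE. The fit gave KD, total enzyme and R2. Values are ±SD from three assay replicates.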

Assay [2] addresses T2, SfnG (Pseudomonas fluorescens, UniProt Q3KC85).
T2 sequence (Q3KC85 1-364): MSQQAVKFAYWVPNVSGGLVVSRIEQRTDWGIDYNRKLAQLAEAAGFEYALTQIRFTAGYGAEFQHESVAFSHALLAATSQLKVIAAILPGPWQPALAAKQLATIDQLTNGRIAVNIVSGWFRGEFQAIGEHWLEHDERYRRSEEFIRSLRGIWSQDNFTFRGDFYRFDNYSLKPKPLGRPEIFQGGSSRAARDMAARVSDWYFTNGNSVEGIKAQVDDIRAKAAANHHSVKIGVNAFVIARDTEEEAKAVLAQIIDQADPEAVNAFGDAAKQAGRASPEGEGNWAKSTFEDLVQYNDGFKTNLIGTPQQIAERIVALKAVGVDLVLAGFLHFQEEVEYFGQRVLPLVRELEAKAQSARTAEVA
Nature of the assay: Surface plasmon resonance flavin binding assay, SfnG captured on NTA sensor chip. On the technique in general: Surface plasmon resonance follows binding to a sensor surface in real time, without labels.

Assay [3] deals with T2, SfnG. Nature of the assay: Mixed dialkylsulfone monooxygenation endpoint assay. Format: biochemical. Particulars: 1 mM substrate, 8 µM SfnG, 1 µM MsuE, 500 µM NADH, 2 µM FMN, 30 °C, 80 min.

For the compound `C[S+](C)[O-]` [DMSO], the “SfnG activity against the compound” value in the assay with SfnG [1] is listed as “not active”.
As a reminder, the Kd is a measure of binding affinity in units of concentration. For orientation: koff means the first-order rate constant of dissociation. With `Cc1cc2nc3c(=O)[nH]c(=O)nc-3n(C[C@H](O)[C@H](O)[C@H](O)COP(=O)(O)O)c2cc1C` [FMN, riboflavin 5´-monophosphate sodium salt], the Kd is 10 µM at SsuD and 0.54 ± 0.06 µM on MsuE. Moreover, the values for the koff on SfnG [2] and on SfnG [2] (read-out: koff rate constant with DMSO2 in the running buffer) were 0.42 s⁻¹ and 0.00836 s⁻¹, respectively. At SfnG [2] (FMN binding to SfnG, with 1% (v/v) DMSO versus without), the “fold decrease in KD by SPR with 1% (v/v) DMSO in the running buffer” value came out at 2.7 fold.
For the compound `CCS(=O)(=O)CC` [diethylsulfone], the “product(s) of conversion by SfnG (1H NMR endpoint assay)” value on SfnG [3] is reported as “ethanesulfinate”.
